In ChEMBL document CHEMBL1153910, “Salicylate-urea-based soluble epoxide hydrolase inhibitors with high metabolic and chemical stabilities” (Bioorg Med Chem Lett, 2009):
Converted amounts (≈) assume the structure as drawn. The source made the active and inactive calls. The calls are words filed in the database; no cut-off is given here.

How the values were obtained:
[1] = target: T1, Bifunctional epoxide hydrolase 2 (Homo sapiens, UniProt P34913); test: Inhibition of human soluble epoxide hydrolase by fluorescence assay
T1 sequence (P34913 whole entry): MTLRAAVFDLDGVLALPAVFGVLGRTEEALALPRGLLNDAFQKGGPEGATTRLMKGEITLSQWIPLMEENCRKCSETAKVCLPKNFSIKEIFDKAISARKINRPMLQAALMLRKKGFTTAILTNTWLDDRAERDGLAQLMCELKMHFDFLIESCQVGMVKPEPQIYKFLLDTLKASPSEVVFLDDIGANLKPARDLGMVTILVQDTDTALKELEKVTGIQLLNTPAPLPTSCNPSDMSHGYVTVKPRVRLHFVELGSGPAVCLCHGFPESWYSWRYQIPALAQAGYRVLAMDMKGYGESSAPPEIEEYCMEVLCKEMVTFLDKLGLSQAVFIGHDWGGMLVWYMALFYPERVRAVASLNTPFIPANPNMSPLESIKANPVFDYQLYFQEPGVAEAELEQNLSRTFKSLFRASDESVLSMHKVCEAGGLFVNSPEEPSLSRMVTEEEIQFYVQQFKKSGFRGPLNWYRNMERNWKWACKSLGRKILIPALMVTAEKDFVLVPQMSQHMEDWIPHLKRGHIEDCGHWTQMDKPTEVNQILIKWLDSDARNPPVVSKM
Outline: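 Recombinant human sEH was used, with inhibition measured by a kinetic fluorescent assay and reported as IC50.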

[2] = Metabolic stability in human liver S9 fraction in presence of NADPH assessed as residual parent compound remaining; format: ADME, subcellular
Outline: (§1)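 Compounds were incubated with human liver S9 fraction, with or without NADPH. Residual parent compound is given as a percentage remaining.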

[3] = Chemical stability in 40 mM NaOH at 22 degC; format: physicochemical
[4] = Solubility in 0.1 M sodium phosphate buffer at pH 7.4
[5] = Octanol-water distribution coefficient, log P of the compound; format: physicochemical
Outline: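 Partitioning was between buffer-saturated 1-octanol and 0.1 M sodium phosphate buffer, pH 7.4. Compound concentration was measured in each phase, and logP = log10([octanol]/[buffer]).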

[6] = Metabolic stability in human liver S9 fraction in absence of NADPH assessed as residual parent compound remaining; format: ADME, subcellular; outline: as §1
[7] = Chemical stability assessed as compound hydrolysis after 15 mins in 40 mM NaOH at 22 degC; format: physicochemical; settings: 0.25 h
[8] = target: T2, Prostaglandin G/H synthase 2 (Homo sapiens) (UniProt P35354); test: Inhibition of COX2 at 10 uM by fluorescence assay
T2 sequence (whole entry): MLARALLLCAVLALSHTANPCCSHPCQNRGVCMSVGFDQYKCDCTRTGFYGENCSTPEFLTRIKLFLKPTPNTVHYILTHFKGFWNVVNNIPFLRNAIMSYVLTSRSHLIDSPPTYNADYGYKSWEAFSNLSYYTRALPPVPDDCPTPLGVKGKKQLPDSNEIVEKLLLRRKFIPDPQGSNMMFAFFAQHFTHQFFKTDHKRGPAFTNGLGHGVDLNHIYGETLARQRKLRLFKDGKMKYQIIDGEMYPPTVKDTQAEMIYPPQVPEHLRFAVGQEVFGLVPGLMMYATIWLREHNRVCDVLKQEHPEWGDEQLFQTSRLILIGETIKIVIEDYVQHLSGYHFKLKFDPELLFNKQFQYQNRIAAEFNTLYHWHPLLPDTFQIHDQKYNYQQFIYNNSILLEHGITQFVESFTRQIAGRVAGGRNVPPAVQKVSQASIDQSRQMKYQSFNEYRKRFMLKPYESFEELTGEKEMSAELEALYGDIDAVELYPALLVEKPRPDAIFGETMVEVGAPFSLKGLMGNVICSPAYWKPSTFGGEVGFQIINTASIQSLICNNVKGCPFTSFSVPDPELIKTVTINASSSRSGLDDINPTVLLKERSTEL

[9] = Cmax in dog at 0.3 mg/kg, po; format: ADME, organism-based, Canis lupus familiaris; design: dose 0.3 mg/kg, route oral; settings: in vivo
Outline: (§2)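 Dogs were dosed by oral gavage at 0.3 mg/kg in tri-olein-rich oil. Blood concentration–time profiles were followed, and pharmacokinetic parameters were derived from those profiles.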

[10] = Tmax in dog at 0.3 mg/kg, po; format: ADME, organism-based, Canis lupus familiaris; design: dose 0.3 mg/kg, route oral; settings: in vivo; outline: as §2
[11] = Chemical stability assessed as compound remaining after 7 hrs in 40 mM NaOH at 22 degC; format: physicochemical; settings: read-out: Activity
[12] = target: Prostaglandin G/H synthase 1 (Homo sapiens) (UniProt P23219); test: Inhibition of COX1 at 10 uM by fluorescence assay
[13] = Half life in dog at 0.3 mg/kg, po; format: ADME, organism-based, Canis lupus familiaris; design: dose 0.3 mg/kg, route oral; settings: in vivo; outline: as §2
[14] = AUC (0 to 24 hrs) in dog at 0.3 mg/kg, po; format: ADME, organism-based, Canis lupus familiaris; design: time < 24 hr, dose 0.3 mg/kg, route oral; settings: plasma; outline: as §2
[15] = AUC (0 to infinity) in dog at 0.3 mg/kg, po; format: ADME, organism-based, Canis lupus familiaris; design: time infinity, dose 0.3 mg/kg, route oral; settings: plasma; outline: as §2

Chain of Prostaglandin G/H synthase 1 (Homo sapiens) (P23219 whole entry): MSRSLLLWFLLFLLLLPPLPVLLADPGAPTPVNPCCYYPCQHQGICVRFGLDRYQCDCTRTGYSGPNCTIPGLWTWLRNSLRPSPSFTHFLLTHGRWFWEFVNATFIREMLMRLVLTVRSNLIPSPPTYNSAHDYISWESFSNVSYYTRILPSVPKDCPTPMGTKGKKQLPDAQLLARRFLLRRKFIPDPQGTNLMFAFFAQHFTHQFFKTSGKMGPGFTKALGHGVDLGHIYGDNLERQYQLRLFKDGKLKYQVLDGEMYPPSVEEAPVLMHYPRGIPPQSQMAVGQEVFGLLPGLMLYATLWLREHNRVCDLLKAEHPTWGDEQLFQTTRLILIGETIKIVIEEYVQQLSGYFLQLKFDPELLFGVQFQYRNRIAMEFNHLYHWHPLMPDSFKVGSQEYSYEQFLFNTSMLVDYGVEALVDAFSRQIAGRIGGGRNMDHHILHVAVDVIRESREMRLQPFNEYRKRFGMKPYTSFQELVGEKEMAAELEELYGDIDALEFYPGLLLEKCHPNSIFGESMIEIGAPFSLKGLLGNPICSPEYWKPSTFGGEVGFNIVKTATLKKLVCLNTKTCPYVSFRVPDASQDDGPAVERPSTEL

For `O=C(Nc1ccc(C(=O)O)cc1)NC12CC3CC(CC(C3)C1)C2`, the IC50 [1] was 1.41 µM.
In the case of `O=C(Nc1cccc(C(=O)O)c1)NC12CC3CC(CC(C3)C1)C2`, the IC50 [1] is reported as 0.365 µM.
Compound `O=C(Nc1cccc(C(=O)N2CCC(N3CCOCC3)CC2)c1)NC12CC3CC(CC(C3)C1)C2` has an IC50 [1] of 0.029 µM.
In the case of `O=C(Nc1ccccc1)NC12CC3CC(CC(C3)C1)C2`, the IC50 [1] is reported as 0.017 µM.
With `O=C(O)CCc1ccc(NC(=O)NC23CC4CC(CC(C4)C2)C3)cc1` the IC50 [1] was 0.126 µM.
Work on `O=C(Nc1ccc(O)c(C(=O)O)c1)NC12CC3CC(CC(C3)C1)C2` yielded an IC50 [1] of 0.116 µM.
Work on `CC(=O)Oc1cccc(NC(=O)NC23CC4CC(CC(C4)C2)C3)c1` yielded an IC50 [1] of 0.0058 µM.
Compound `COC(=O)c1ccc(NC(=O)NC23CC4CC(CC(C4)C2)C3)cc1` has a Stability [2] of 95%, a half-life [3] of 2 h and a solubility [4] of 400 µg/mL (≈ 1220 µM). The logP [5] was over 3.9, the Stability [6] was 97% and the IC50 [1] was 0.0041 µM.
For `CC(=O)Oc1ccc(NC(=O)NC23CC4CC(CC(C4)C2)C3)cc1`, the Stability [2] was under 0.1%, the Stability [6] was under 0.1% and the IC50 [1] was 0.0039 µM. For the same compound, the Stability [7] was “Unstable”.
With `COC(=O)c1ccc(NC(=O)NC23CC4CC(CC(C4)C2)C3)cc1O` the Stability [2] was 89%, the solubility [4] was 200 µg/mL (≈ 581 µM) and the Activity [8] was “inactive”. The logP [5] was over 4.1, the Cmax [9] was 45 nM and the Tmax [10] was 1 h. The Stability [6] was 93%, the remaining at 7 h [11] was 80% and the Activity [12] was “inactive”. The half-life [13] was 7.9 h, the IC50 [1] was 0.0028 µM and the AUC(0-t) at 24 h [14] was 0.189 µM·h. The AUC(0-inf) [15] was 0.209 µM·h.
Compound `O=C(Nc1cccc(OC(=O)c2ccccc2)c1)NC12CC3CC(CC(C3)C1)C2` has an IC50 [1] of 0.0051 µM.
Work on `O=C(O)CCCCCCCCCCCNC(=O)NC12CC3CC(CC(C3)C1)C2` yielded a Cmax [9] of 18 nM, a Tmax [10] of 0.5 h and a half-life [13] of 2.9 h. It also gave an AUC(0-t) at 24 h [14] of 0.0522 µM·h and an AUC(0-inf) [15] of 0.0524 µM·h.
In the case of `O=C(Nc1ccc(O)cc1)NC12CC3CC(CC(C3)C1)C2`, the IC50 [1] is reported as 0.024 µM.
Compound `O=C(Nc1cccc(O)c1)NC12CC3CC(CC(C3)C1)C2` has an IC50 [1] of 0.028 µM.
`COc1cccc(NC(=O)NC23CC4CC(CC(C4)C2)C3)c1` gave an IC50 [1] of 0.0047 µM.
`COC(=O)Cc1ccc(NC(=O)NC23CC4CC(CC(C4)C2)C3)cc1` gave an IC50 [1] of 0.004 µM.
Compound `O=C(Nc1cccc(C(=O)N2CCOCC2)c1)NC12CC3CC(CC(C3)C1)C2` has an IC50 [1] of 0.025 µM.
Work on `O=C(Nc1ccc(OC(=O)c2ccccc2)cc1)NC12CC3CC(CC(C3)C1)C2` yielded a Stability [2] of 31%, a Stability [6] of 32% and an IC50 [1] of 0.011 µM. For the same compound, the Stability [7] was “Unstable”.
`COC(=O)CCc1ccc(NC(=O)NC23CC4CC(CC(C4)C2)C3)cc1` gave an IC50 [1] of 0.0022 µM.
Compound `O=C(O)Cc1ccc(NC(=O)NC23CC4CC(CC(C4)C2)C3)cc1` has an IC50 [1] of 0.392 µM.
Work on `COc1ccc(NC(=O)NC23CC4CC(CC(C4)C2)C3)cc1` yielded an IC50 [1] of 0.014 µM.
`COC(=O)c1cccc(NC(=O)NC23CC4CC(CC(C4)C2)C3)c1` gave an IC50 [1] of 0.014 µM.
`O=C(Nc1ccccc1O)NC12CC3CC(CC(C3)C1)C2` gave an IC50 [1] of 0.139 µM.
With `CN1CCN(C(=O)c2cccc(NC(=O)NC34CC5CC(CC(C5)C3)C4)c2)CC1` the IC50 [1] was 0.035 µM.
Compound `CCOCCOCCOc1cccc(NC(=O)NC23CC4CC(CC(C4)C2)C3)c1` has a Stability [2] of 56%.
With `COC(=O)c1cc(NC(=O)NC23CC4CC(CC(C4)C2)C3)ccc1O` the Stability [2] was 51%, the Stability [6] was 46% and the IC50 [1] was 0.012 µM.
`COc1ccccc1NC(=O)NC12CC3CC(CC(C3)C1)C2` showed an IC50 [1] of 8.54 µM.
`O=C(Nc1ccc(C(=O)O)c(O)c1)NC12CC3CC(CC(C3)C1)C2` showed a solubility [4] of 199000 µg/mL (≈ 602000 µM), a logP ([5]; read-out: logP) of 1.6 and an IC50 [1] of 0.071 µM.
Compound `COC(=O)CCCc1ccc(NC(=O)NC23CC4CC(CC(C4)C2)C3)cc1` has an IC50 [1] of 0.0031 µM.
For `O=C(O)CCCc1ccc(NC(=O)NC23CC4CC(CC(C4)C2)C3)cc1`, the IC50 [1] was 0.0199 µM.
